Published values gathered from unrelated publications.
Compare with care: the assays were run in different laboratories.
Cell line: A549
Read-out: cell growth or viability

| Structure (SMILES) | technique | time | IC50 |
| --- | --- | --- | --- |
| O=C(N/N=C/CN1CCCC1)Nc1cc2c(Nc3ccc(F)c(Cl)c3)ncnc2cc1O[C@H]1CCOC1 | MTT | 72 h | 6.48 µM |
| O=C(/N=C1\S/C(=C\c2ccc(Cl)cc2)C(=O)N1C1CCCCC1)c1ccc2ccccc2c1 | – | 48 h | 17.6 µM |
| COc1c(C)c(OS(=O)(=O)c2ccc3ccccc3c2)c(C)c(OS(=O)(=O)c2ccc3ccccc3c2)c1C(=O)/C=C/c1ccccc1 | SRB | 72 h | > 50 µM |
| O=C(CN1C(=O)/C(=C/c2ccco2)SC1=S)Nc1ccccc1 | MTT | – | 14.9 µM |
| COc1cc([C@@H]2c3cc4c(cc3[C@@H](O[C@@H]3O[C@@H]5CO[C@@H](C)O[C@H]5[C@H](O)[C@H]3O)[C@H]3COC(=O)[C@H]23)OCO4)cc(OC)c1O | MTT | 48 h | 11.9 µM |
| COCCCOC(=O)[C@]1(C)CC[C@]2(C)CC[C@]3(C)C4=CC=C5C(=CC(=O)C(O)=C5C)[C@]4(C)CC[C@@]3(C)[C@@H]2C1 | MTT | 48 h | 3.22 µM |
| COCCCOc1ccnc(COc2ccc(NC(=O)Nc3cc(F)cc(F)c3)cc2)c1C | MTT | 72 h | 44.8 µM |
| COc1ccccc1OCCNC(=O)COc1cccc2[nH]c3ccccc3c12 | CCK-8 | 72 h | > 100 µM |
| O=C(N/N=C/c1cccn1CCCN1CCCC1)Nc1cc2c(Nc3ccc(F)c(Cl)c3)ncnc2cc1O[C@H]1CCOC1 | MTT | 72 h | 4.36 µM |
| CC1=C(O)C(=O)C=C2C1=CC=C1[C@@]2(C)CC[C@@]2(C)[C@@H]3C[C@](C)(C(=O)OCCCBr)CC[C@]3(C)CC[C@]12C | MTT | 48 h | 4.95 µM |
| COc1cc2ncnc(Nc3ccc(F)c(Cl)c3)c2cc1NC(=O)N/N=C/CN1CCCCC1 | MTT | 72 h | 5.63 µM |
| Cc1ccc(C)n1-c1ccc(-c2nnc(-c3ccccc3Cl)[nH]2)cc1 | MTT | 72 h | 228 µM |
| CCCCNC(=O)NNC(=O)c1cccc(Nc2nccc(-c3ccncc3)n2)c1 | MTT | 24 h | 30.6 µM |
| Cc1c(OCC(F)(F)F)ccnc1COc1ccc(NC(=O)Nc2ccc(Cl)c(C(F)(F)F)c2)cc1 | MTT | 72 h | 4.35 µM |
| O=C(Nc1nnc(-c2cc3ccccc3[nH]2)s1)c1cc2c([nH]c3ccccc32)c(-c2ccccc2)n1 | MTT | 72 h | 3 µM |
| COc1ccccc1/C=C/CNCC(O)COc1cccc2[nH]c3ccccc3c12 (stereo not drawn) | CCK-8 | 72 h | 7.9 µM |
| COc1cc(N(C)CCN(C)C)c(NC(=O)/C=C/C(C)C)cc1Nc1nc(Nc2cnn(C)c2)c2sccc2n1 | MTT | – | 0.44 µM |
| O=C(N/N=C/c1cccn1CCN1CCCC1)Nc1cc2c(Nc3ccc(F)c(Cl)c3)ncnc2cc1O[C@H]1CCOC1 | MTT | 72 h | 2.39 µM |
| NNc1nc(NCc2ccccc2)nc(Nc2ccc(Br)cc2)n1 | SRB | 72 h | > 30 µM |

| Structure (SMILES) | technique | time | IC50 |
| --- | --- | --- | --- |
| CC1=C(O)C(=O)C=C2C1=CC=C1[C@@]2(C)CC[C@@]2(C)[C@@H]3C[C@](C)(C(=O)OCCCOc4ccccc4)CC[C@]3(C)CC[C@]12C | MTT | 48 h | 5.39 µM |
| COC1=C2C[C@@H](C)C[C@H](OC)[C@H](O)[C@@H](C)/C=C(\C)[C@H](OC(N)=O)[C@@H](OC)/C=C\C=C(/C)C(=O)NC(=CC1=O)C2=O | SRB | 72 h | 0.3 µM |
| COc1cccc(C(=O)O[C@@H]2CN3Cc4c(cc5c(c4OC)OCO5)[C@@]24C=C[C@H](OC)C[C@@H]34)c1 | WST-1 | – | > 10 µM |
| Nc1ccc(Cl)c[n+]1[Pt-2]([Cl])([Cl])[n+]1cc(Cl)ccc1N | MTT | 48 h | 6.34 µM |
| Oc1ccc(-c2csc(Nc3ccc4c(O)ncnc4c3)n2)cc1 | MTT | – | 31.2 µM |
| O=C(NC(=S)NCc1ccc(CNC(=S)NC(=O)c2ccc3ccccc3c2)cc1)c1ccc2ccccc2c1 | – | 48 h | 2.82 µM |
| O=C(/C=C/C=C/c1ccc2c(c1)OCO2)N1CCCCC1 | SRB | – | 280 µM |
| C=C(Cl)C(=O)Nc1cc(Nc2nc(N3CCOCC3)c3sccc3n2)c(OC)cc1N(C)CCN(C)C | MTT | – | 0.107 µM |
| COc1c(C)cnc(COc2ccc(NC(=O)Nc3cccc(C(F)(F)F)c3)cc2)c1C | MTT | 72 h | 20.2 µM |
| O=C(N/N=C1\C(=O)N(c2ccccc2)c2ccccc21)c1cc2ccccc2[nH]1 | – | – | 2.41 µM |
| COc1cc2ncnc(Nc3ccc(F)c(Cl)c3)c2cc1NC(=O)N/N=C/c1cccn1CCN1CCCCC1 | MTT | 72 h | 2.31 µM |
| COc1ccccc1NCCCNCC(O)COc1cccc2[nH]c3ccccc3c12 (stereo not drawn) | CCK-8 | 72 h | 10.8 µM |
| O=C(/N=c1\scc(-c2ccccc2)n1C1CCCCC1)c1ccc2ccccc2c1 | – | 48 h | 16.4 µM |
| Cc1ccc(-c2csc(Nc3ccc4c(O)ncnc4c3)n2)cc1 | MTT | – | 27 µM |
| COc1ccccc1/C=C/CNCC(O)COc1ccc2ncccc2c1 (stereo not drawn) | CCK-8 | 72 h | 44.3 µM |
| CCNC(=O)NNC(=O)c1ccc(Nc2nccc(-c3ccc(Cl)cc3)n2)cc1 | MTT | 24 h | > 40 µM |
| OCc1ccc2c(c1C#Cc1ccc(O)cc1)C(c1ccc(O)cc1)(c1ccc(O)cc1)c1cc(O)ccc1-2 | MTT | 48 h | > 50 µM |
| C=C(Cl)C(=O)Nc1cc(Nc2nc(N3CCc4sccc4C3)c3sccc3n2)c(OC)cc1N(C)CCN(C)C | MTT | – | 1.51 µM |
| O=C(NC(=S)Nc1ccc([N+](=O)[O-])cc1)c1ccc2ccccc2c1 | – | 48 h | 5.24 µM |

| Structure (SMILES) | technique | time | IC50 |
| --- | --- | --- | --- |
| COc1ccccc1/C=C/CNCC(O)COc1ccc(C2CCCCC2)cc1 (stereo not drawn) | CCK-8 | 72 h | 11.2 µM |
| CN1CCN(C/C=N/NC(=O)Nc2cc3c(Nc4ccc(F)c(Cl)c4)ncnc3cc2O[C@H]2CCOC2)CC1 | MTT | 72 h | 4.34 µM |
| Nc1ccn([C@@H]2O[C@H](CO)[C@@H](O)C2(F)F)c(=O)n1 | CCK-8 | 72 h | 0.0151 µM |
| CN1C(=O)/C(=N\NC(=O)c2cc3ccccc3[nH]2)c2cc(Br)ccc21 | – | – | 1.49 µM |
| C=CC(=O)Nc1cc(Nc2nc(N3CCc4sccc4C3)c3cccnc3n2)c(OC)cc1N1CCN(CC)CC1 | MTT | – | 1.42 µM |
| CC(C)Cc1ccc(-c2nn(-c3ccc(S(C)(=O)=O)cc3)cc2/C=N/N=c2\[nH]c(-c3ccc(Br)cc3)cs2)cc1 | MTT | 48 h | 15.3 µM |
| CNC(=O)c1cc(Oc2ccc(NC(=O)Nc3ccc(Cl)c(C(F)(F)F)c3)cc2)ccn1 | MTT | 72 h | 2.12 µM |
| COc1cc(CNC(=O)C[C@H](C)CCC=C(C)C)ccc1OCc1cn(-c2ccc(Cl)cc2)nn1 | SRB | 48 h | 10.6 µM |
| COCCCOc1ccnc(COc2ccc(NC(=O)Nc3ccc(Cl)cc3)cc2)c1C | MTT | 72 h | 10.2 µM |
| CCn1c(-c2nnc(NC(=O)c3cc4c([nH]c5ccccc54)c(-c4ccc(OC)cc4)n3)s2)cc2ccccc21 | MTT | 72 h | 14.2 µM |
| CS(=O)(=O)c1ccc(-n2cc(/C=N/N=c3\[nH]c(-c4ccc([N+](=O)[O-])cc4)cs3)c(-c3ccc(Br)cc3)n2)cc1 | MTT | 48 h | 68.7 µM |
| COc1cc2ncnc(Nc3ccc(F)c(Cl)c3)c2cc1NC(=O)N/N=C/CN1CCOCC1 | MTT | 72 h | 6.69 µM |
| COc1ccccc1/C=C/CNCC(O)COc1ccccc1 (stereo not drawn) | CCK-8 | 72 h | 17.4 µM |
| COc1cc(Nc2nccc(-c3cnn4nc(OC)ccc34)n2)cc(C(F)(F)F)c1 | ATP luminescence | – | 0.47 µM |
| Cn1c(=O)c2c(ncn2Cc2nnc(SCC(=O)Nc3ccc(Cl)c(Cl)c3)n2-c2ccccc2)n(C)c1=O | MTT | – | 80.6 µM |
| CCC(=O)Nc1cc(Nc2nc(N3CCc4sccc4C3)c3cccnc3n2)c(OC)cc1N(C)C | MTT | – | > 50 µM |
| COc1cc2ncnc(Nc3ccc(F)c(Cl)c3)c2cc1NC(=O)N/N=C/c1cccn1CCCN1CCOCC1 | MTT | 72 h | 1.86 µM |
| COc1cc(N(C)CCN(C)C)c(NC(=O)C=C(C)C)cc1Nc1nc(N2CCc3sccc3C2)c2sccc2n1 | MTT | – | 27.9 µM |
| O=C(CN1C(=O)/C(=C/c2ccc(Cl)cc2)SC1=S)Nc1ccccc1 | MTT | – | 14.3 µM |
